CTSL1 counter: Fasciola hepatica cathepsin L1 inhibitors, primary screen, counter-screen for PFM18AAP inhibitor project, biochemical, QFRET, fluorogenic peptide substrate; recombinant F. hepatica cathepsin L1, Z-Leu-Arg-MCA fluorescence; 300,000 tested, 0.49% active; inhibition, % at 5.96 µM;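 active means inhibition above the mean of all tested compounds plus 3 SD, set per screening campaign, cut at about 17% in these data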;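 further: 0% = plate median of test compound wells and 100% = 1 µM Z-Phe-Ala-diazomethylketone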
PRMT1 FP inh: PRMT1 methyltransferase inhibitors, primary screen, biochemical, fluorescence polarization. recombinant PRMT1, activity-based probe fluorescence polarization. inhibition, % at 2.79 µM. 370,000 tested, 1.3% active. Protein arginine N-methyltransferase 1 (Homo sapiens), Q99873;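 active means inhibition above about 21% made by adding two undisclosed values, limit read from the data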
PAD4 FP inh: human PAD4 inhibitors, primary screen, biochemical, fluorescence polarization, 1536-well format; Protein-arginine deiminase type-4 (Homo sapiens), Q9UM07; recombinant PAD4, RCA probe fluorescence polarization; inhibition, % at 6.36 µM; 330,000 tested, 0.41% active;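 active means percent inhibition above a cutoff equal to the mean of all tested compounds plus 3 SD, cut at about 15% in these data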;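 further: 0% = PAD4 with RCA probe and DMSO and 100% = probe without PAD4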
Target sequence (Q9UM07 whole entry, looked up): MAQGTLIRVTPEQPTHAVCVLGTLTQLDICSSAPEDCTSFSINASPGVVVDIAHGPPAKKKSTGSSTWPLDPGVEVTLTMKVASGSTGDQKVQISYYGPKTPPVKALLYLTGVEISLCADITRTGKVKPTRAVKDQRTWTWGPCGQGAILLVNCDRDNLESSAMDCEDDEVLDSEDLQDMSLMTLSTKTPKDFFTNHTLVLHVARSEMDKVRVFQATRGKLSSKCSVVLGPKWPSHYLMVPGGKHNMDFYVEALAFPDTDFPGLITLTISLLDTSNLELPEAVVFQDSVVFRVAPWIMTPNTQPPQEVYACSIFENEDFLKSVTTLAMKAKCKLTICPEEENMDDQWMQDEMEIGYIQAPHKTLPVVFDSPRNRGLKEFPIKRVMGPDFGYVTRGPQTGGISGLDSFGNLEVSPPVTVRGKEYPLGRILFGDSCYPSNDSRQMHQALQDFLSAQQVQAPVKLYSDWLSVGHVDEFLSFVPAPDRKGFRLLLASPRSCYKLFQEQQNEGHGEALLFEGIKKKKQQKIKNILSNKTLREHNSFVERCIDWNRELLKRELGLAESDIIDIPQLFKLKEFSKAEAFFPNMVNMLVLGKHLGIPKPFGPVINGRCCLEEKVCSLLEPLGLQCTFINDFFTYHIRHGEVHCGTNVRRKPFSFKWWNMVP
TDP2 inh: human TDP2 enzyme inhibitors, primary screen, biochemical, epi absorbance, recombinant enzyme; Tyrosyl-DNA phosphodiesterase 2 (Homo sapiens), O95551; T5PNP hydrolysis, p-nitrophenol absorbance 415 nm; inhibition, % at 12.8 µM; 370,000 tested, 0.34% active;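 active means inhibition above the mean of all tested compounds plus 3 SD, set per campaign, cut at about 25% in these data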;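 further: 0% = DMSO with enzyme and 100% = buffer with substrate but no TDP2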
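Assay system: recombinant human TDP2 / Reagent: T5PNP substrate at 5 mM, a TopII-DNA adduct mimic / Measured by: epi absorbance from released p-nitrophenol / Evaluation: % inhibition relative to enzyme-containing and enzyme-free wells / Control set: enzyme-free and DMSO wells / Replicates: each compound tested once, singlicate / Schedule: enzyme reaction with compound for 2 h at 37 °C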
GSTO1 inh: inhibitors of recombinant GSTO1, primary screen, counter-screen for RBBP9 inhibitor project, biochemical, fluorescence polarization; Glutathione S-transferase omega-1 (Homo sapiens), P78417; activity-based probe fluorescence polarization; inhibition, % at 5.96 µM; 300,000 tested, 1.1% active;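 active means inhibition above the campaign mean inhibition plus 3 SD, cut at about 35% in these data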;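 further: 0% = GSTO1-1 with DMSO and 100% = wells lacking GSTO1-1 enzyme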
Starred values were filed as active, the others as inactive; nt = no result given. Rows were chosen to be rich in hits. Some 2.5% of all compounds tested hit in one or more screens of this group.

SMILES	CTSL1 counter	PRMT1 FP inh	PAD4 FP inh	TDP2 inh	GSTO1 inh
CCn1ccc(C(=O)NC2C(=O)N3C(C(=O)O)=C(C)CSC23)n1 (stereo unspecified)	0	7	2	1	-4
O=[N+]([O-])c1cccc(-c2ccc(C(=S)N3CCOCC3)o2)c1	-1	0	-9	-4	-4
O=C(COC(=O)C1CC1)Nc1ncc(C(F)(F)F)cc1Cl	-11	2	1	7	8
O=C(CNc1ccc2ccccc2c1)N/N=C/c1ccccn1	0	4	-4	11	5
O=C(c1ccc(Cl)c(S(=O)(=O)N2CCCC2)c1)N1CCN(c2ccccc2)CC1	35*	-2	6	-7	-6
Cc1oc(-c2ccccc2F)nc1CSCC(=O)NC1CCCC1	-1	24*	1	2	6
C(#CC1=CCCCC1)CNCc1ccccc1	nt	2	nt	-1	nt
O=C(CCCCCCCC(=O)c1ccccc1)c1ccccc1	-1	-3	-2	6	0
Cc1ccc(NC(=O)c2sc(C)nc2C)c(C)c1	18*	-1	-3	8	6
COc1ccc(C2COc3cc(O)ccc3C2)c(OC)c1O (stereo unspecified)	-1	4	1	4	4
CCOC(=O)c1c(-c2ccc(F)cc2)csc1NC(=O)C1CC=CCC1C(=O)O (stereo unspecified)	0	7	-2	-15	3
O=C1Nc2cc(C(F)(F)F)ccc2N2CCCCC12 (stereo unspecified)	3	-6	3	-5	16
CCN(CC)Cc1cc(Nc2c3ccccc3nc3c4ccccc4n(C)c23)cc(CN(CC)CC)c1O	nt	45*	nt	-12	nt
COc1ccc(C(=O)CSc2nnc(-c3cc(C)on3)o2)cc1	-1	2	-5	-5	36*
COC(=O)c1c(NC(=O)CCS(=O)(=O)c2ccccc2)sc2c1CCN(C)C2	-9	1	1	-4	3
Cc1ccc(N2NC(=O)/C(=C\c3cc4c(cc3[N+](=O)[O-])OCO4)C2=O)cc1C	0	24*	-1	-2	28
CC(C)CC(NC(=O)C1CCC(C)CC1)C(=O)NCc1ccco1 (stereo unspecified)	23*	0	-3	-14	5
Cc1ccc(S(=O)(=O)c2ccc([N+](=O)[O-])cn2)cc1	5	34*	7	-5	7
Nc1nc2c(s1)CCCCCCCCCC2	1	0	-3	3	0
COC(=O)c1cc(OC)cc(O)c1C(=O)c1c(O)cc(C)cc1O	52*	7	4	14	12
COc1ccc(C(=O)CSc2nnc(-c3ccc(C)cc3)o2)cc1	-4	1	2	4	13
O=C(NCc1ccccc1)C1Nc2ccc(OC(F)(F)F)cc2C2C=CCC12 (stereo unspecified)	4	12	-8	-3	-1
Cc1ccc(C2=NNC(=O)C(c3ccc(Cl)cc3)C2)cc1 (stereo unspecified)	2	1	-7	7	-4
CC[n+]1c(/C=C(\C)Nc2ccccc2)sc2ccccc21	3	2	3	15	16
C(=N\Nc1nc(-c2ccccc2)cs1)/c1ccco1	-2	24*	2	-22	6
CC1(C)CC(=O)C2=C(C1)N(CC1CCCO1)C(=O)C2(O)C(F)(F)F (stereo unspecified)	3	-2	-1	-3	3
CC(=O)OC1c2ccccc2C(=O)N1Cc1ccccc1 (stereo unspecified)	20*	-1	-4	-6	4
COc1ccc(-c2nnc(SCC(=O)Nc3ccc(S(=O)(=O)Nc4cc(C)nc(C)n4)cc3)n2-c2ccc(OC)cc2)cc1	nt	-6	nt	-5	nt
